The source made the active and inactive calls. No cut-off for these calls is given here.
Tests used:
[1] = test system: AMO1; assay: Antitumor activity against human AMO1 xenografted in CB-17 SCID mouse assessed as maximum tumor growth inhibition at 3.125 mg/kg, iv administered for 5 consecutive days measured post-last dose; assay type: functional; set-up: scale not given: the % may be the effect or the level left; conditions: time 5 day
How it was run: (§1)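 Female CB-17 SCID mice, 6−7 weeks old. 5 × 10⁶ AMO-1 cells in growth medium/Matrigel 50:50 injected subcutaneously in the right flank. Randomised at about 200 mm³, n = 8 to 10 per group. Dosed iv in 20% HPbCD–25 mM HCl, daily for 5 days or weekly for 4 weeks. Calipers 2−3 times weekly; volume = length × width²/2. TGI computed from median change in volume versus control; delay judged at median volume 500 mm³.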

[2] = test system: Daudi; assay: Antiproliferative activity against human Daudi assessed as reduction in cell viability incubated for 3 days by Cell Titer Blue assay; assay type: functional, cell-based; conditions: time 3.0 day
[3] = test system: AMO1; assay: Antitumor activity against human AMO1 xenografted in CB-17 SCID mouse assessed as maximum tumor growth inhibition at 12.5 mg/kg, iv administered for 5 consecutive days measured post-last dose; assay type: functional; set-up: scale not given: the % may be the effect or the level left; conditions: time 5 day; how it was run: as §1
[4] = test system: Raji; assay: Antiproliferative activity against human Raji assessed as reduction in cell viability incubated for 3 days by Cell Titer Blue assay; assay type: functional, cell-based; conditions: time 3.0 day
[5] = Plasma protein binding in mouse assessed as unbound fraction; assay type: ADME, cell-free
[6] = test system: MINO; assay: Antiproliferative activity against human Mino assessed as reduction in cell viability incubated for 3 days by Cell Titer Blue assay; assay type: functional; conditions: time 3.0 day
[7] = test system: SU-DHL-1; assay: Antiproliferative activity against human SU-DHL1 assessed as reduction in cell viability incubated for 3 days by Cell Titer Blue assay; assay type: functional, cell-based; conditions: time 3.0 day
[8] = test system: THP-1; assay: Induction of apoptosis in human THP1 cells incubated for 2 hrs by annexin-V-FITC and propidium iodide staining based by flow cytometry; assay type: functional, cell-based
How it was run: (§2)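 THP-1 cells, wild type or CRISPR BAX/BAK knockout (verified by Western blot), were treated for 2 h. They were washed in binding buffer (10 mM Hepes, 140 mM NaCl, 2.5 mM CaCl₂) and stained with annexin V-FITC and PI for 15 min at 20 °C in the dark. 10⁴ cells per sample were read by flow cytometry. Apoptotic plus necrotic cells were normalised to total cells. Two biological replicates; DMSO control.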

[9] = test system: HL-60; assay: Antiproliferative activity against human HL60 assessed as reduction in cell viability incubated for 3 days by Cell Titer Blue assay; assay type: functional, cell-based; conditions: time 3.0 day
[10] = Terminal half-life in mouse at 12.5 mg/kg, iv formulated with 20 % HPBCD in water/ […]; assay type: ADME, organism-based; conditions: in vivo, read-out: beta t1/2 (converted)
[11] = test system: AMO1; assay: Antitumor activity against human AMO1 cells xenografted in CB-17 SCID mouse assessed as maximum tumor growth inhibition at […] mg/kg, iv administered as bolus dose for 5 consecutive days measured on day 4 relative to control; assay type: functional; set-up: scale not given: the % may be the effect or the level left; conditions: time 5 day
[12] = test system: NOMO-1; assay: Antiproliferative activity against human NOMO1 assessed as reduction in cell viability incubated for 3 days by Cell Titer Blue assay; assay type: functional, cell-based; conditions: time 3.0 day
[13] = molecular target: Apoptosis regulator Bcl-2 (Homo sapiens) (UniProt P10415); assay: Displacement of Bak BH3 domain from FLAG-tagged Bcl-2 (unknown origin) expressed in human Hela cells at 30 to 300 nM incubated for 2 hrs by immunoprecipitation assay; assay type: cell-based; conditions: dose 30-300 nM
Chain of Apoptosis regulator Bcl-2 (Homo sapiens) (P10415 whole entry, the tested form may be a part): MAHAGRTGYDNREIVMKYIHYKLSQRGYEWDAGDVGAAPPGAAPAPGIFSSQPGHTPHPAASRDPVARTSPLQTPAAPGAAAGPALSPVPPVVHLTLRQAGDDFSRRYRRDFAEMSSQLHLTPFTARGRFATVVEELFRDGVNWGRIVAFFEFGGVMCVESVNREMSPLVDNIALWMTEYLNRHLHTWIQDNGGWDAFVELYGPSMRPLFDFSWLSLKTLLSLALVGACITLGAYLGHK
How it was run: (§3)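 HeLa cells in DMEM with 10% FCS were transiently transfected with Flag-tagged Mcl-1, Bcl-xL or Bcl-2 vectors. 24 h later they were treated for 2 h and lysed (Hepes pH 7.5, 150 mM KCl, MgCl₂, EDTA, 0.4% Triton X100). Cleared lysates were immunoprecipitated with anti-Flag M2 beads. Inputs and IPs were immunoblotted for endogenous Bax, Bak and Flag.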

[14] = test system: OCI-Ly7; assay: Antiproliferative activity against human OCI-LY7 assessed as reduction in cell viability incubated for 3 days by Cell Titer Blue assay; assay type: functional, cell-based; conditions: time 3.0 day
[15] = molecular target: Cytochrome P450 2C8 (Homo sapiens, UniProt P10632); assay: Drug metabolism assessed as CYP2C8 (unknown origin) mediated metabolism; assay type: ADME
Chain of Cytochrome P450 2C8 (P10632 whole entry): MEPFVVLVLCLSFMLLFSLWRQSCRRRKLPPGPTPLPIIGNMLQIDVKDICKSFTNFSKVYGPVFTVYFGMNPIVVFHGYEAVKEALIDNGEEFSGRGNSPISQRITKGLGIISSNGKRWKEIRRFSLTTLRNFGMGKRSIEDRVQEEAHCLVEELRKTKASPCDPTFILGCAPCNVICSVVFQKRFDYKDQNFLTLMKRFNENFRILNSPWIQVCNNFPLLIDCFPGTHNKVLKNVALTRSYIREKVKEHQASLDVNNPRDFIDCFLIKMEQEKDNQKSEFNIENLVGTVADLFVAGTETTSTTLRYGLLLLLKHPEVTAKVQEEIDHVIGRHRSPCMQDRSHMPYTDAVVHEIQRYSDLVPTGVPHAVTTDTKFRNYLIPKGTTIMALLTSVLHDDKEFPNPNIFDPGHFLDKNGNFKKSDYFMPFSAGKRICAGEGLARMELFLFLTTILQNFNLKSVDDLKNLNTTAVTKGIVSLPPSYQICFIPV

[16] = test system: AMO1; assay: Antitumor activity against human AMO1 xenografted in CB-17 SCID mouse assessed as tumor growth inhibition at 12.5 mg/kg, iv administered weekly for upto week 4 measured post last dose measured on day 10; assay type: functional; conditions: time 4 weeks, read-out: TGI; how it was run: as §1
[17] = molecular target: Cytochrome P450 3A4 (Homo sapiens, UniProt P08684); assay: Inhibition of CYP3A4 (unknown origin); assay type: ADME
Chain of Cytochrome P450 3A4 (P08684 whole entry): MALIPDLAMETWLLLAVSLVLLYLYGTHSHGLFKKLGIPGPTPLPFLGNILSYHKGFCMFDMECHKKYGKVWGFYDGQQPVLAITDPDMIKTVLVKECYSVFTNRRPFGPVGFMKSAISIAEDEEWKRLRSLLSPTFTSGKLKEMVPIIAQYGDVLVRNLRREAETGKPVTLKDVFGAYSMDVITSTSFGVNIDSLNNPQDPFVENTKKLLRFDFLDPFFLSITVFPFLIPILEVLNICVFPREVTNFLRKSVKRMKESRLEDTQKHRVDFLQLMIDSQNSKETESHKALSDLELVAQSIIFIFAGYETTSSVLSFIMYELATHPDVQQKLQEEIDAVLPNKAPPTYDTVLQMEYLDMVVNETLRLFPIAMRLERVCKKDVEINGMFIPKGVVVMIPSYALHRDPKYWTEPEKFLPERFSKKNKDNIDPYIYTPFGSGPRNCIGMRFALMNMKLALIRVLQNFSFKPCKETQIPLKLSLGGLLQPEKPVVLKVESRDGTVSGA
How it was run: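 High-throughput drug-drug interaction screen using human CYP450-transfected cells; IC50 determined for CYP3A4 inhibition.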

[18] = test system: AMO1; assay: Antitumor activity against human AMO1 xenografted in CB-17 SCID mouse assessed as tumor regression at 12.5 mg/kg, iv administered for 5 consecutive days and observed upto day 35 post last dose; assay type: functional, organism-based; conditions: time 35.0 day; how it was run: as §1
[19] = molecular target: Induced myeloid leukemia cell differentiation protein Mcl-1 (Homo sapiens) (UniProt Q07820); assay: Displacement of Bak BH3 domain from FLAG-tagged Mcl-1 (unknown origin) expressed in human Hela cells at 30 to 300 nM incubated for 2 hrs by immunoprecipitation assay; assay type: cell-based; conditions: dose 30-300 nM; how it was run: as §3
Chain of Induced myeloid leukemia cell differentiation protein Mcl-1 (Homo sapiens) (Q07820 whole entry, the tested form may be a part): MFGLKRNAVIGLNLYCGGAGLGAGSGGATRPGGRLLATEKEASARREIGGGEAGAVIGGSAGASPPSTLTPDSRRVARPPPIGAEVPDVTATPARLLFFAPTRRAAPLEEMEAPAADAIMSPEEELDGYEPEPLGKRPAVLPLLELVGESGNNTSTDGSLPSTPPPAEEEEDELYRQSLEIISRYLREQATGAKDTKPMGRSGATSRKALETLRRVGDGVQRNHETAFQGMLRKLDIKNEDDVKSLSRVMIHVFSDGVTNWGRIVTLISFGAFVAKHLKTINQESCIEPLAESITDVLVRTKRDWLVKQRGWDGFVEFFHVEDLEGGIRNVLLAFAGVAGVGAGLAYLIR

[20] = test system: AMO1; assay: Antitumor activity against human AMO1 xenografted in CB-17 SCID mouse assessed as tumor growth inhibition administered intravenously for 5 consecutive days measured post-last dose; assay type: functional; conditions: time 5.0 day; how it was run: as §1
[21] = Terminal half-life in mouse at […] mg/kg, iv formulated with 20 % HPBCD in water/ […]% HCl; assay type: ADME, organism-based; conditions: in vivo, read-out: beta t1/2 (converted)
[22] = test system: OCI-AML2; assay: Antiproliferative activity against human OCI-AML2 assessed as reduction in cell viability incubated for 3 days by Cell Titer Blue assay; assay type: functional, cell-based; conditions: time 3.0 day
[23] = test system: THP-1; assay: Induction of apoptosis in Bax/Bak knockout human THP1 cells at 1 to 3000 nM incubated for 2 hrs by annexin-V-FITC and propidium iodide staining based by flow cytometry; assay type: functional, cell-based; conditions: dose 1-3000 nM; how it was run: as §2
[24] = Clearance in mouse at 12.5 mg/kg, iv formulated with 20 % HPBCD in water/ […]; assay type: ADME, organism-based; conditions: in vivo
[25] = test system: AMO1; assay: Antitumor activity against human AMO1 cells xenografted in CB-17 SCID mouse assessed as time to reach tumor volume of 500 mm3 at […] mg/kg, iv administered as bolus dose for 5 consecutive days; assay type: functional; conditions: time 5 day
[26] = test system: THP-1; assay: Antiproliferative activity against human THP-1 assessed as reduction in cell viability incubated for 3 days by Cell Titer Blue assay; assay type: functional, cell-based; conditions: time 3.0 day
[27] = molecular target: Voltage-gated inwardly rectifying potassium channel KCNH2 (Homo sapiens, UniProt Q12809); assay: Inhibition of human ERG
Chain of Voltage-gated inwardly rectifying potassium channel KCNH2 (Q12809 whole entry): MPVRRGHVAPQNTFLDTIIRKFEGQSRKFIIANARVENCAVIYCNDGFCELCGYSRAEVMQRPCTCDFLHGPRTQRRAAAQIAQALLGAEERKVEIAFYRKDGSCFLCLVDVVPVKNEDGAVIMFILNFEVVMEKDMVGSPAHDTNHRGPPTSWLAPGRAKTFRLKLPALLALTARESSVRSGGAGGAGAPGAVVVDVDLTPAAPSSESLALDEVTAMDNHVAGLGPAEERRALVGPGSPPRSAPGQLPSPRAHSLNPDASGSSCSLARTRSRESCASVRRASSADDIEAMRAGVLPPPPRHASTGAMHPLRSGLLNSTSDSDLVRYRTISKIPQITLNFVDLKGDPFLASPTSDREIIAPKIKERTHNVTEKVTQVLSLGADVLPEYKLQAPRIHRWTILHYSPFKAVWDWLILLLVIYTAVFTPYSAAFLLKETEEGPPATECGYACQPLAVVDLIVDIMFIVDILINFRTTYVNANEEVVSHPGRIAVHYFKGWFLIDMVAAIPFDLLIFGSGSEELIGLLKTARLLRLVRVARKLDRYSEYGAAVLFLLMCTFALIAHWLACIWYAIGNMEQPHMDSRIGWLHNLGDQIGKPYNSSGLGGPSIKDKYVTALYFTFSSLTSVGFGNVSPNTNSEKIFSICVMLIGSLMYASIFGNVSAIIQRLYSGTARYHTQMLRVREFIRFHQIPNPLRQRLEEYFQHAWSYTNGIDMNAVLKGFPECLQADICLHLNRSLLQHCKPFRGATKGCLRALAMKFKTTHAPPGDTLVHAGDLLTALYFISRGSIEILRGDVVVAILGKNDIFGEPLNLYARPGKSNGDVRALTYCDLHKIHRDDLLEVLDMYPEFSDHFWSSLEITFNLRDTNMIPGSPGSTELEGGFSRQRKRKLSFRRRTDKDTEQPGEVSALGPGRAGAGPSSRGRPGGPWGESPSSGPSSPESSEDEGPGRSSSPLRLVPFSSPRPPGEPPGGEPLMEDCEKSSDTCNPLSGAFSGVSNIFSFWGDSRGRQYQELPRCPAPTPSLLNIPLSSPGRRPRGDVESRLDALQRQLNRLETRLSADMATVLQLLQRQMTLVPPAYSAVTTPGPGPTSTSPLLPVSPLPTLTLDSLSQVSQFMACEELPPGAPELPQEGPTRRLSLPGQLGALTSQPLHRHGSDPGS

[28] = Plasma protein binding in human assessed as unbound fraction; assay type: ADME, cell-free
[29] = test system: AMO1; assay: Antitumor activity against human AMO1 xenografted in CB-17 SCID mouse assessed as maximum tumor growth inhibition at […] mg/kg, iv administered for 5 consecutive days measured post-last dose; assay type: functional; set-up: scale not given: the % may be the effect or the level left; conditions: time 5 day
[30] = test system: HuT78; assay: Antiproliferative activity against human HUT78 assessed as reduction in cell viability incubated for 3 days by Cell Titer Blue assay; assay type: functional, cell-based; conditions: time 3.0 day
[31] = molecular target: Bcl-2-like protein 1 (Homo sapiens) (UniProt Q07817); assay: Displacement of Bak BH3 domain from FLAG-tagged Bcl-xl (unknown origin) expressed in human Hela cells at 30 to 300 nM incubated for 2 hrs by immunoprecipitation assay; assay type: cell-based; conditions: dose 30-300 nM; how it was run: as §3
Chain of Bcl-2-like protein 1 (Homo sapiens) (Q07817 whole entry, the tested form may be a part): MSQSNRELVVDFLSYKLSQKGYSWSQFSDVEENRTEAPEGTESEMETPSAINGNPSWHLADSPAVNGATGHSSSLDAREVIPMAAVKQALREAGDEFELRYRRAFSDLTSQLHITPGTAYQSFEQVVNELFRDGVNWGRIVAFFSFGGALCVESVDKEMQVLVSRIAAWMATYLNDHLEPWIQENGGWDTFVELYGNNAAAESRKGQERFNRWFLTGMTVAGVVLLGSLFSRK

- Fu [5]: 0.04%
- half-life [10]: 5 h
- Activity [13]: inactive
- Drug metabolism [15]: Metabolite_Detected
- IC50 [17]: 1800 nM
- Activity [19]: Active
- half-life [21]: 5 h
- clearance [24]: 6 mL/min/kg
- Fu [28]: 0.05%
- Activity [31]: inactive
Structure (SMILES): COc1ccccc1-c1nccc(COc2ccccc2C[C@@H](Oc2ncnc3sc(-c4ccc(F)cc4)c(-c4ccc(OCCN5CCN(C)CC5)c(Cl)c4C)c23)C(=O)O)n1
- Activity [1]: 89.1%
- Activity [2]: Active
- Activity [3]: 162.8%
- Activity [4]: Active
- Activity [6]: Active
- Activity [7]: Active
- Activity [8]: Dose-dependent effect
- Activity [9]: Active
- Activity [11]: 189.5%
- Activity [12]: Active
- Activity [14]: Active
- inhibition in vivo at 12.5 mg/kg [16]: 108%
- Activity [18]: Active
- Activity [20]: Dose-dependent effect
- Activity [22]: Active
- Activity [23]: inactive
- Time [25]: 38 days
- Activity [26]: Active
- IC50 [27]: > 3000 nM
- Activity [29]: 115.8%
- Activity [30]: Active

Source: ChEMBL document CHEMBL4673269, “Discovery of S64315, a Potent and Selective Mcl-1 Inhibitor” (J Med Chem, 2020)
